The values that follow come from ChEMBL document CHEMBL1139166, “Synthesis and in vitro evaluation of tetrahydroisoquinolinyl benzamides as ligands for sigma receptors” (Bioorg Med Chem Lett, 2007).

The target in experiment [1] is T1, Sigma non-opioid intracellular receptor 1 (Cavia porcellus, UniProt Q60492). In words: Displacement of [3H](+)-pentazocine from sigma 1 receptor in guinea pig brain membrane. It is filed as cell membranes. The procedure, abridged: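 Male guinea pig brain membranes (0.25 mg protein) were incubated with 1.0 nM [3H](+)-pentazocine in 50 mM Tris-HCl (pH 7.4, 25 °C) for 150 min at 37°C. Haloperidol (1.0 µM) defined nonspecific binding. Ten log-spaced test concentrations were used, in water with 0.1% HOAc/1.0% EtOH. Bound radioactivity was collected on PEI-soaked GF/B filters and counted by scintillation.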
T1 sequence (Q60492 whole entry): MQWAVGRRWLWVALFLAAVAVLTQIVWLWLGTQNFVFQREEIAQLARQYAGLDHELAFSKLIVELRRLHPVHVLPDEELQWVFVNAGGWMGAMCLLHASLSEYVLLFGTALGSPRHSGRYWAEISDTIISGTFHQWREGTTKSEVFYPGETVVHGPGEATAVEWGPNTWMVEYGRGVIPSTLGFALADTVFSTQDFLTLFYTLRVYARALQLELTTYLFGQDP

The next experiment is filed under the species Cavia porcellus. Put plainly: Selectivity for sigma 2 receptor over sigma 1 receptor in guinea pig brain membrane. The experiment is classed as cell membranes. The procedure, abridged:
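Selectivity is the ratio of sigma1 Ki to sigma2 Ki. Sigma1 Ki came from [3H](+)-pentazocine competition and sigma2 Ki from [3H]DTG competition with (+)-pentazocine mask, both in male guinea pig brain membranes.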

The nature of experiment [2]: Displacement of [3H]DTG from sigma 2 receptor in guinea pig brain membrane. It is filed as cell membranes, Cavia porcellus. Put shortly:
(§1)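 Male guinea pig brain membranes (0.25 mg protein) were incubated with 3.0 nM [3H]DTG plus 200 nM (+)-pentazocine as sigma1 mask. Buffer was 50 mM Tris-HCl, pH 8.0, and incubation was 120 min at 25 °C. DTG (100 µM) defined nonspecific binding. Ten log-spaced test concentrations were used. Filters were PEI-soaked GF/B, read by scintillation counting. Ki given as mean ± SEM, n = 3–5.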

Experiment [3] has as its target T1, Sigma non-opioid intracellular receptor 1. Put plainly: Displacement of [3H](+)-pentazocine from sigma 1 receptor in guinea pig brain membrane at pH 8.0 at 25 degC. It is filed as cell membranes. The procedure, abridged:
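This alternative sigma1 regimen used guinea pig brain membranes with 3.0 nM [3H](+)-pentazocine in pH 8.0 buffer. Incubation was 120 min at 25 °C. Nonspecific binding was defined with 10 µM (+)-pentazocine. Bound ligand was separated by filtration and counted by scintillation.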

The nature of experiment [4]: Displacement of [3H]DTG from sigma 2 receptor in guinea pig brain membrane at pH 8.0 at 25 degC. The experiment is classed as cell membranes, Cavia porcellus. Put shortly:
as §1

As to `COc1cc(Br)cc(C(=O)NCCCCN2CCc3cc4c(cc3C2)OCO4)c1OC`, the Ki in experiment [1] was found to be 82.2 nM; in experiment [2], 20.7 nM. In the experiment filed under Cavia porcellus, the Ratio Ki turned out to be 4.
`COc1cc2c(cc1OC)CN(CCCCNC(=O)c1cc(Br)cc(OC)c1OC)CC2` showed a Ki in experiment [2] of 2.7 nM. Also, the concentration for half-maximal inhibition (IC50) in experiment [3] was found to be 1890 nM; in experiment [4], 3 nM.
Take `COc1cc(Br)cc(C(=O)NCCCCN2CCc3cc4c(cc3C2)OCCO4)c1OC`: the Ki in experiment [1] turned out to be 338 nM; in experiment [2] it was 21.7 nM. For the same compound, in the experiment listed under Cavia porcellus, the Ratio Ki stood at 16.
For `COc1cc(Br)cc(C(=O)NCCCCN2CCc3cc4c(cc3C2)OCCCO4)c1OC` the same measures were 1430 nM, 32.6 nM and 44.
Consider `COc1ccc(CCNCCCCNC(=O)c2cc(Br)cc(OC)c2OC)cc1OC`, for which the figures for the Ki in experiment [1] and in experiment [2] were 880 nM and 4620 nM, respectively. Also, the Ratio Ki in the experiment filed under Cavia porcellus is 0.2.
